Measurements: ChEMBL document CHEMBL5030505, “Assessment of NR4A Ligands That Directly Bind and Modulate the Orphan Nuclear Receptor Nurr1” (J Med Chem, 2020)
Active and inactive are the calls of the source. No cut-off for these calls is given here.

What was measured:
Type in all cases: cell-based
[1] = biological target: Nuclear receptor subfamily 4 group A member 2 (Homo sapiens) (UniProt P43354); assay: Modulation of full length human Nurr1 expressed in PC12 cells co-transfected with luciferase reporter plasmid harboring NurRE response element assessed as increase in luciferase activity incubated for 18 hrs by luciferase reporter-gene assay; details: PC-12, filed as modulator
In short: (§1)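 Here PC12 cells (FK-12 medium, 15% horse serum, 2.5% FBS, 37°C, 5% CO2) received full-length Nurr1 (2 μg) without RXRα, plus 3xNBRE- or 3xNurRE-luciferase reporter (6 μg), for 18 h. Cells were replated at 10,000/well for 4 h, then treated with ligand or vehicle in quadruplicate for 18 h. Luciferase luminescence was normalized to vehicle-treated cells. Results are mean ± s.e.m. (n=4) from 2 independent experiments, with one-way ANOVA against vehicle.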

SK-N-BE(2) = assay: Cytotoxicity against human SKNBE2 cells assessed as reduction in cell viability at 125 uM incubated for 18 hrs by Cell Titer Glo assay
In short: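 Cells seeded at 1.5 million per 10-cm dish. Next day they were replated at 10,000 cells/well and rested 4 h. Ligand or vehicle (water, ethanol or DMSO, by ligand) was added in dose-response format in quadruplicate. After 18 h, viability was read by CellTiter-Glo luminescence. Data are mean ± s.e.m., generally representative of 2 independent experiments. One-way ANOVA versus vehicle.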

[2] = biological target: Nuclear receptor subfamily 4 group A member 2 (Homo sapiens) (UniProt P43354); assay: Modulation of full length human Nurr1 expressed in SK-N-BE(2) cells co-transfected with luciferase reporter plasmid harboring NurRE response element assessed as increase in luciferase activity at 1.95 to 125 uM incubated for 18 hrs by luciferase reporter gene assay; details: SKNBE2, filed as modulator, dose 1.95-125 µM
In short: (§2)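 Transfection of SK-N-BE(2)-C cells (1:1 EMEM/F12, 10% FBS, 37°C, 5% CO2) used full-length Nurr1 alone (2 μg, no RXRα) with 3xNBRE- or 3xNurRE-luciferase reporter (6 μg) for 18 h. Cells were replated at 10,000/well for 4 h, then exposed to ligand or vehicle in quadruplicate for 18 h. Luminescence was expressed as fold over vehicle, as mean ± s.e.m. (n=4) from 2 independent experiments, one-way ANOVA against vehicle.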

[3] = biological target: Nuclear receptor subfamily 4 group A member 2 (Homo sapiens) (UniProt P43354); assay: Modulation of full length human Nurr1 expressed in HEK293T cells co-transfected with RXRalpha and luciferase reporter plasmid harboring NBRE response element assessed as decrease in luciferase activity at 1.95 to 125 uM incubated for 18 hrs by luciferase reporter gene assay; details: filed as modulator, dose 1.95-125 µM
In short: (§3)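 Full-length Nurr1 plasmid, alone (2 μg) or 1 μg plus full-length RXRα (1 μg), cotransfected with 3xNBRE- or 3xNurRE-luciferase reporter (6 μg) using Lipofectamine 2000, 18 h. Cells replated at 10,000/well for 4 h. Four ligand concentrations, or vehicle (water, ethanol or DMSO), added in quadruplicate for 18 h. Luciferase read. Fold change vs vehicle, mean ± s.e.m., one-way ANOVA vs vehicle.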

[4] = biological target: Nuclear receptor subfamily 4 group A member 2 (Homo sapiens) (UniProt P43354); assay: Modulation of full length human Nurr1 expressed in PC12 cells co-transfected with luciferase reporter plasmid harboring NurRE response element assessed as decrease in luciferase activity at 1.95 to 125 uM incubated for 18 hrs by luciferase reporter gene assay; details: PC-12, filed as modulator, dose 1.95-125 µM; in short: as §1
[5] = biological target: Nuclear receptor subfamily 4 group A member 2 (Homo sapiens) (UniProt P43354); assay: Modulation of full length human Nurr1 expressed in PC12 cells co-transfected with RXRalpha and luciferase reporter plasmid harboring NBRE response element assessed as decrease in luciferase activity at 1.95 to 125 uM incubated for 18 hrs by luciferase reporter gene assay; details: PC-12, filed as modulator, dose 1.95-125 µM; in short: as §3
[6] = biological target: Nuclear receptor subfamily 4 group A member 2 (Homo sapiens) (UniProt P43354); assay: Modulation of full length human Nurr1 expressed in HEK293T cells co-transfected with luciferase reporter plasmid harboring NBRE response element assessed as decrease in luciferase activity at 1.95 to 125 uM incubated for 18 hrs by luciferase reporter gene assay; details: filed as modulator, dose 1.95-125 µM; in short: as §3
[7] = biological target: Nuclear receptor subfamily 4 group A member 2 (Homo sapiens) (UniProt P43354); assay: Modulation of full length human Nurr1 expressed in HEK293T cells co-transfected with luciferase reporter plasmid harboring NurRE response element assessed as decrease in luciferase activity at 1.95 to 125 uM incubated for 18 hrs by luciferase reporter gene assay; details: filed as modulator, dose 1.95-125 µM; in short: as §3
[8] = biological target: Nuclear receptor subfamily 4 group A member 2 (Homo sapiens) (UniProt P43354); assay: Modulation of full length human Nurr1 expressed in SK-N-BE(2) cells co-transfected with luciferase reporter plasmid harboring NBRE response element assessed as increase in luciferase activity at 1.95 to 125 uM incubated for 18 hrs by luciferase reporter gene assay; details: SKNBE2, filed as modulator, dose 1.95-125 µM; in short: as §2
[9] = biological target: Nuclear receptor subfamily 4immunitygroup A member 1 (Homo sapiens) (UniProt P22736); assay: Modulation of full length human Nur77 expressed in PC12 cells co-transfected with luciferase reporter plasmid harboring NBRE response element assessed as increase in luciferase activity incubated for 18 by luciferase reporter gene assay; details: PC-12, filed as modulator, time 18.0 hrs
In short: (§4)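 Cells seeded at 1.5 million per 10-cm dish. Next day they were transfected (Lipofectamine 2000) with full-length Nur77 or NOR-1 expression plasmid, either alone (2 μg) or 1 μg plus full-length RXRα (1 μg), and 3xNBRE- or 3xNurRE-luciferase reporter (6 μg), 18 h. Cells replated at 10,000/well, 4 h, then ligand dose response added in quadruplicate for 18 h. Luciferase luminescence read.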

[10] = biological target: Nuclear receptor subfamily 4immunitygroup A member 1 (Homo sapiens) (UniProt P22736); assay: Modulation of full length human Nur77 expressed in PC12 cells co-transfected with RXRalpha and luciferase reporter plasmid harboring NurRE response element assessed as increase in luciferase activity incubated for 18 by luciferase reporter gene assay; details: PC-12, filed as modulator, time 18.0 hrs; in short: as §4
[11] = biological target: Nuclear receptor subfamily 4 group A member 3 (Homo sapiens) (UniProt Q92570); assay: Modulation of full length human NOR1 expressed in PC12 cells co-transfected with luciferase reporter plasmid harboring NurRE response element assessed as increase in luciferase activity incubated for 18 by luciferase reporter gene assay; details: PC-12, filed as modulator, time 18.0 hrs
In short: (§5)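 Full-length NOR-1 plasmid was transfected via Lipofectamine 2000, either alone (2 μg) or at 1 μg with full-length RXRα (1 μg). It was paired with a 3xNBRE or 3xNurRE luciferase reporter (6 μg), 8 μg total DNA, for 18 h. Cells were replated at 10,000/well for 4 h, then given a full ligand dose response or vehicle in quadruplicate for 18 h. Luciferase was read; no EC50/IC50 was fitted.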

[12] = biological target: Nuclear receptor subfamily 4 group A member 3 (Homo sapiens) (UniProt Q92570); assay: Modulation of full length human NOR1 expressed in PC12 cells co-transfected with RXRalpha and luciferase reporter plasmid harboring NurRE response element assessed as increase in luciferase activity incubated for 18 by luciferase reporter gene assay; details: PC-12, filed as modulator, time 18.0 hrs; in short: as §5
SKNBE2 = assay: Modulation of Gal4-fused VP16 expressed in SKNBE(2) cells co-transfected with UAS repoter gene assessed as decrease in luciferase activity at 125 uM incubated for 18 hrs by luciferase reporter gene assay; details: Human alphaherpesvirus 2, filed as modulator
In short: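 Cells in 10-cm dishes were transfected with Gal4-VP16 expression plasmid (2 μg) plus 5xUAS-luciferase reporter (2 μg) for 18 h. They were replated at 10,000 cells/well for 4 h, then given ligand or vehicle (water, ethanol or DMSO) in quadruplicate for 18 h. Luciferase was read with Britelite Plus. Fold change is versus vehicle-treated cells, with one-way ANOVA versus vehicle.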

Chain of Nuclear receptor subfamily 4immunitygroup A member 1 (Homo sapiens) (P22736 whole entry): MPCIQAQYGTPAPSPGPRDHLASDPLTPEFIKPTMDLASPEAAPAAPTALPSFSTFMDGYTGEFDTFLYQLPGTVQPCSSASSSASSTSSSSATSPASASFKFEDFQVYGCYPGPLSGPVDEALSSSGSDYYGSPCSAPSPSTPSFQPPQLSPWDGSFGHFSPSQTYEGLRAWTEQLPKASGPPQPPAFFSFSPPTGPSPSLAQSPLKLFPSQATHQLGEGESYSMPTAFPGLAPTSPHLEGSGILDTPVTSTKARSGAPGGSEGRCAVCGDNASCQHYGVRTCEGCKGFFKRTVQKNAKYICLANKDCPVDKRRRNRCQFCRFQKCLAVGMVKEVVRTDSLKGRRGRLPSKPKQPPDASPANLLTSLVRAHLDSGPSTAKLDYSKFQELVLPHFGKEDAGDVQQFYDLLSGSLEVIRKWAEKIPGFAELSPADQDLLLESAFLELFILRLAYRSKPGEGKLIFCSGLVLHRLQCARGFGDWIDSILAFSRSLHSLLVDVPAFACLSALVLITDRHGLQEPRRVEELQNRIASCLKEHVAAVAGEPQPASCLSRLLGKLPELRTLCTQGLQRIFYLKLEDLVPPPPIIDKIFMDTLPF
Chain of Nuclear receptor subfamily 4 group A member 2 (Homo sapiens) (P43354 whole entry): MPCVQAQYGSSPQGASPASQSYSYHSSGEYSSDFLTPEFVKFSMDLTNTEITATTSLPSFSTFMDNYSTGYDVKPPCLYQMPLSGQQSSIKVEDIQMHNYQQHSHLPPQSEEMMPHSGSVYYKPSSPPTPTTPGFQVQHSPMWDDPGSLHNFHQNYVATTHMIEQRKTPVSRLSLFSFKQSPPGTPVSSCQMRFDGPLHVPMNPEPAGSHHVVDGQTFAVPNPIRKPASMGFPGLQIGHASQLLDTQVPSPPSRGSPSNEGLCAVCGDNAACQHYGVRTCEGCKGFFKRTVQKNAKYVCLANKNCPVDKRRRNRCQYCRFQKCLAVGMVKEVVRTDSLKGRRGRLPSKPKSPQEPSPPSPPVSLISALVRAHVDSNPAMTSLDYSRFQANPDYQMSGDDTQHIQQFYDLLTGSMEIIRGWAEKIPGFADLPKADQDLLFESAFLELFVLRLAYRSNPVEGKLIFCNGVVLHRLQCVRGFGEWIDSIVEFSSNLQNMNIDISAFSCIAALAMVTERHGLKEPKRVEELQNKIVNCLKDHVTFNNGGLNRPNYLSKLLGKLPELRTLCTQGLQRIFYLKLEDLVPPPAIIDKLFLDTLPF
Chain of Nuclear receptor subfamily 4 group A member 3 (Homo sapiens) (Q92570 whole entry, the tested form may be a part): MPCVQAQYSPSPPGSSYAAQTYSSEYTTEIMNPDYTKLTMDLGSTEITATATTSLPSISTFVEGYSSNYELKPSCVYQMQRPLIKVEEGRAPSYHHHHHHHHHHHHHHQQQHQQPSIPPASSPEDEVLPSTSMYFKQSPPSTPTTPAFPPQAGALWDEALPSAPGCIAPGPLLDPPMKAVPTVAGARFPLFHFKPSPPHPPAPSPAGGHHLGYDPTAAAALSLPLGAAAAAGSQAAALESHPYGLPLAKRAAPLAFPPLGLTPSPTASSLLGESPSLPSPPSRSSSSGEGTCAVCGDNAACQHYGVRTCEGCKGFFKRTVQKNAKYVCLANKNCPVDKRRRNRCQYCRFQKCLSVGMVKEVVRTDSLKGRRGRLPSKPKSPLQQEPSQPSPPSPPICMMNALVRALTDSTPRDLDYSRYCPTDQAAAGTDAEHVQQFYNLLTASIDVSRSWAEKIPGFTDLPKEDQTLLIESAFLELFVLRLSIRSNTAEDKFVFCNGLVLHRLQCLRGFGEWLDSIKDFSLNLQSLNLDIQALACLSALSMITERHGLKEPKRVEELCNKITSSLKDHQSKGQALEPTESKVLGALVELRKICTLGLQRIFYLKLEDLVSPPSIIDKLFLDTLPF

Activity [1]	Activity [2]	Activity [3]	Activity [4]	Activity [5]	Activity [6]	Activity [7]	Activity [8]	Activity [9]	Activity [10]	Activity [11]	Activity [12]	Compound	Activity (SK-N-BE(2))	Activity (SKNBE2)
Dose-Dependent Effect	Active	Active	Active	Active	Active	Active	Active	Dose-Dependent Effect	Dose-Dependent Effect	Dose-Dependent Effect	Dose-Dependent Effect	CCN(CC)CCCC(C)Nc1ccnc2cc(Cl)ccc12 (stereo not drawn) [CHLOROQUINE]	Non-Toxic	Active
Dose-Dependent Effect	–	–	–	–	–	–	–	Dose-Dependent Effect	Dose-Dependent Effect	Dose-Dependent Effect	Dose-Dependent Effect	CCCCCCCC(=O)c1c(O)cc(O)cc1CC(=O)OCC [CYTOSPORONE B]	–	–
Dose-Dependent Effect	Active	Active	Active	Active	Active	Active	Active	Dose-Dependent Effect	Dose-Dependent Effect	Dose-Dependent Effect	Dose-Dependent Effect	CCN(CC)Cc1cc(Nc2ccnc3cc(Cl)ccc23)ccc1O [AMODIAQUINE]	Non-Toxic	Active
